Compound activity as filed in PubChem BioAssay.
NPY Y2 blocker: NPY-Y2 receptor antagonists, primary screen, cell-based; Neuropeptide Y receptor type 2 (Homo sapiens), P49146; NPY-Y2 expressing cells, antagonist mode; inhibition, % at 2.7 µM; 0.99% of 140,000 active; AID 793, 2007; in the data active means inhibition above about 17%;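 further: 0% = vehicle with agonist challenge and 100% = reference antagonist with challenge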
Target sequence (P49146 whole entry, looked up): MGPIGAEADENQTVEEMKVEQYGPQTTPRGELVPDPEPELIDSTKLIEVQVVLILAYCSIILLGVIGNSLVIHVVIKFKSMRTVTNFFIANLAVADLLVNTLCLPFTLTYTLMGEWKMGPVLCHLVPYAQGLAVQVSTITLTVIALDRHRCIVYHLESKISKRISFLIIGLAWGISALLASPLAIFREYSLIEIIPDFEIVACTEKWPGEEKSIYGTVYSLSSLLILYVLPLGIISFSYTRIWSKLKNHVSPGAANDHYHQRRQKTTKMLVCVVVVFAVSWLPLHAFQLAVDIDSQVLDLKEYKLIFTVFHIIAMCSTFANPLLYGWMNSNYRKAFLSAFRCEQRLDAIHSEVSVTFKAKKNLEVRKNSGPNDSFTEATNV
EP2 mod: EP2 receptor modulators, cAMP readout, primary screen, cell-based, HTRF cAMP, PGE2 stimulation; Prostaglandin E2 receptor EP2 subtype (Homo sapiens), P43116; EP2-expressing cells, cAMP HTRF FRET, PGE2 co-stimulation; induction, % at 25 µM; AID 940, 2007; 0.83% of 260,000 active;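 active means compounds whose cAMP rise, as percent of the full-agonist control response, exceeds 60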;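 further: rat C6 glioma line stably carrying human EP2 under a CMV promoter; the protocol text gives 20 µM as final concentration; 100% = response of wells given 1 µM PGE2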
NPY-Y2 PAM-ag: NPY-Y2 potentiators or agonists, primary screen, cell-based; activation, % at 3.6 µM; 0.45% of 220,000 active; cells expressing NPY-Y2, potentiator/agonist read-out; Neuropeptide Y receptor type 2 (Homo sapiens), P49146; in the data active means activation above about 27%;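 further: cells stimulated with NPY near EC25 plus isoproterenol at EC100; 0% = vehicle plus submaximal agonist and 100% = vehicle plus saturating agonist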
NPY1 pot ag: NPY-Y1 receptor potentiators or agonists, primary screen, cell-based; NPY-Y1 expressing cells, potentiator/agonist activation; activation, % at 3.6 µM; 0.37% of 220,000 active; AID 1304, 2008; in the data active means activation above about 33%, passing the limit was not always enough;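 further: cells stimulated with NPY at EC10 then isoproterenol at EC100; 0% = low agonist plus stimulus and 100% = saturating agonist plus stimulus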
NPY Y1 blocker: NPY-Y1 receptor antagonists, primary screen, cell-based; Neuropeptide Y receptor type 1 (Homo sapiens), P25929; HEK293-CNG Y1 cells, membrane potential fluorescence; NPY at EC95, then isoproterenol; inhibition, % at 3.6 µM; 1% of 200,000 active; AID 1040, 2008;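 active means inhibition above the campaign mean inhibition of all tested compounds plus 3 SD, cut at about 20% in these data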;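 further: 0% = DMSO wells given NPY plus isoproterenol and 100% = isoproterenol alone without NPY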
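Assay system: HEK293 cells with Y1 receptor plus CNG channel | Probe or stimulus: NPY (25 nM), isoproterenol (1 µM), Ro 20-1724 (25 µM) | Timing: Compound incubation 1 h at room temperature, readout 45 min post-stimulation | Measured by: Membrane-potential fluorescent dye readout | Benchmarks: High control isoproterenol alone, low control NPY with isoproterenol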
EP2 antag: human EP2 receptor antagonists, primary screen, TR-FRET cAMP, C6 glioma cells; C6 glioma cells expressing human EP2; cells stimulated with saturating PGE2; Prostaglandin E2 receptor EP2 subtype (Homo sapiens), P43116; 0.52% of 260,000 active; inhibition, % at 25 µM;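 active means percent inhibition above 40 after rounding to a whole number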;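 further: rat C6 glioma host cells with rolipram phosphodiesterase inhibitor present; the protocol text gives 20 µM as final concentration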
* = called active by the depositor; nt = no result shown; ! = not active in a repeat. An excerpt weighted towards active compounds, which were near 2.8% of everything screened.

SMILES	NPY Y2 blocker	EP2 mod	NPY-Y2 PAM-ag	NPY1 pot ag	NPY Y1 blocker	EP2 antag
CC1=C(C#N)c2nc(N)c(C#N)c(C)c2/C1=C\c1ccc(-c2ccc(F)cc2)o1	nt	-23	nt	nt	nt	16
O=C(Nc1cccc(NC(=O)c2ccc(-c3ccc(Br)cc3)o2)c1)c1ccccc1	-2	-31	-2	4	-1	22
CNc1nc2c(C)cccn2c(=O)c1C=NCc1ccccc1	0	61*	3	16	8	nt
Cc1ccc(C(C(=O)NC2CCCCC2)N(Cc2ccco2)C(=O)C2COc3ccccc3O2)o1 (stereo not drawn)	20*	36	4	5	28*	13
Cc1ccc(C(=O)CSc2nc(C(C)C)nc3ccccc23)cc1	nt	34	-19	-9	7	6
Cc1ccc(/C=C/C(=O)NCCCc2ccccc2)cc1	34*	-14	-34	-51	37*	6
CCN1CCc2c(sc(NC(=S)NC(=O)c3ccc(Cl)cc3)c2C(N)=O)C1	nt	-59	-1	14	nt	41*
Cc1ccc([C@@H]2C[C@H]3CN(Cc4cccc(Cl)c4)C(=O)[C@]34CCCN24)o1	nt	24	-6	11	2	2
Cn1ncc(C#N)c1/N=C/N(Cc1ccccc1)Cc1ccccc1	26*	60	-32	-70	22*	11
Cc1[nH]c(=O)[nH]c(=O)c1NC(=O)CSc1nc2c(C)ccc(C)c2cc1C#N	nt	-8	nt	nt	nt	8
OC(COc1ccccc1Cl)CN1CCN(CC(O)COc2ccccc2Cl)CC1 (stereo not drawn)	4	-42	48*	86*	-14	14
COc1cc(OC)cc(-c2nnc(SCC(=O)c3cccs3)o2)c1	nt	-35	nt	nt	nt	11
C=CCc1ccccc1OCC(O)CNC(=O)c1ccccc1C(=O)O (stereo not drawn)	nt	20	92*	87*	nt	7
O=C1c2ccccc2C(=O)c2c1ccc(C(=O)N1CCCCC1)c2NCCO	-2	28	2	21	2	9
CN1C[C@@H]2C[C@@H](C3=Cc4cc(Cl)ccc4OC3)N3CCC[C@@]23C1=O	nt	19	5	6	1	8
COc1ccc(CNC(=O)c2c(O)c3cccc4c3n(c2=O)CCC4)cc1	1	20	11	-19	-7	20
C=CCc1ccccc1OCC(O)CNC(C)C (stereo not drawn)	4	-5	103*	116*	-13	11
CC(=O)N1CCC2(CC1)CC(O)c1cc(C)c(C)cc1O2 (stereo not drawn)	nt	5	nt	nt	nt	4
CC1(C)CC(=O)C2=C(C1)NC1=C(C(=O)c3ccccc31)C2c1ccc(Cl)cc1 (stereo not drawn)	-6	-28	10	23	-3	8
CCOC(=O)CSc1ccc(C(=O)Nc2ccc(Cl)cc2)cn1	nt	-47	-1	-11	0	41*
CCN(CC)S(=O)(=O)c1ccc(OC)c(NC(=O)COc2ccc3c(C)cc(=O)oc3c2)c1	2	10	5	-6	1	67*
Cc1cccc(NC(=O)CSc2nc3sc(C)c(C)c3c(=O)[nH]2)c1	nt	-28	nt	nt	nt	16
COc1ccccc1NS(=O)(=O)c1cc(NC(=O)Nc2ccccc2)ccc1N1CCCCC1	1	6	46*	58*	-9	14
COCCNC(=O)CN(Cc1ccc2c(c1)OCO2)C(=O)Cn1nnc2ccccc21	nt	5	nt	nt	nt	11
CN(C)S(=O)(=O)Oc1cccc(C(=O)Nc2ccccc2Cl)c1	2	-1	6	-7	-2	10
SMILES	NPY Y2 blocker	EP2 mod	NPY-Y2 PAM-ag	NPY1 pot ag	NPY Y1 blocker	EP2 antag
O=C(c1cc(-c2cccs2)on1)N1CCN(c2ccc(F)cc2)CC1	9	-30	6	-4	9	3
CC(C)CCNC(=O)Cn1c(NCCC(C)C)nc2c1c(=O)n(C)c(=O)n2C	1	nt	4	-12	60*	11
CC1CC(C)CN(C(=O)c2ccc3c(c2NCCO)C(=O)c2ccccc2C3=O)C1 (stereo not drawn)	-9	-2	49*	55*	-18	15
COc1ccc2nc3cc(Cl)ccc3c(Nc3cc(C(C)C)c(O)cc3C)c2c1	nt	-43	59*	62*	nt	9
O=[N+]([O-])c1ccc(-c2nc(-c3cccs3)c(-c3cccs3)[nH]2)cc1	-6	26	45*	44*	-17	23
COc1ccc(-n2nnnc2SCC(=O)N(C2CCCCC2)C2CCCCC2)cc1OC	nt	69*	nt	nt	nt	16
COc1ccc(N=c2oc3cc(O)ccc3cc2C(=O)Nc2ccccn2)cc1OC	nt	-84	-3	7	-3	43*
Cc1cc2ccc(C)c(C)c2nc1SCC(N)=O	nt	48	nt	nt	nt	11
CCN1/C(=C/C=C2\SC(=S)N(C)C2=O)Oc2ccccc21	nt	10	nt	nt	nt	15
O=C(COC(=O)c1ccc(F)cc1)Nc1cc(S(=O)(=O)N2CCOCC2)ccc1N1CCCC1	nt	11	1	8	0	5
CCCC(=O)Nc1nnc(C(C)C)s1	nt	0	nt	nt	nt	5
COc1cc(/C=C/c2nc(O)c([N+](=O)[O-])c(=O)[nH]2)ccc1OCc1ccc(F)cc1	nt	-24	nt	nt	nt	7
CCOC(=O)N1CCN(C(=O)c2ccc3c(=O)n(Cc4ccccc4)c(=S)[nH]c3c2)CC1	12	2	-11	-26	15	8
Cc1ccccc1S(=O)(=O)Nc1nc2ccccc2nc1N1CCOCC1	1	-20	3	-8	-5	40*
O=C(Cn1nc2c3ccccc3nc(C3CC3)n2c1=O)N1CCCCCC1	nt	-31	nt	nt	nt	nt
COc1cc(NS(=O)(=O)c2ccc(NC(=S)NC(=O)c3ccc(F)cc3)cc2)nc(OC)n1	nt	-128	nt	nt	nt	59*
N#Cc1c(NCCN)nc(-c2ccco2)c2c1CCCC2	22*	42	-59	-108	44*	11
Cc1ccc2nc(-c3ccc(Br)o3)oc(=O)c2c1	8	-11	-4	-10	11	24
Cc1occc1-c1nnc(SCC(=O)c2ccc(F)cc2)n1Cc1ccco1	6	5	-7	3	3	9
CCOc1cc(S(=O)(=O)n2c(C)nc3ccccc32)ccc1Cl	nt	80*	nt	nt	nt	10
COCCn1c(SCC(=O)OC)nc2c1c(=O)[nH]c(=O)n2C	nt	-17	nt	nt	nt	11
Cc1nc2ccccc2nc1-c1ccc(N=[N+]([O-])c2ccc(-c3nc4ccccc4nc3C)cc2)cc1	nt	7	nt	nt	nt	54*
